Assay results taken from ChEMBL document CHEMBL1128337, “Synthesis and cytotoxic activity of 6-vinyl- and 6-ethynyluridine and 8-vinyl-and 8-ethynyladenosine” (J Med Chem, 1995).

Legend:
Assay type in all cases: functional, cell-based
FM3A = experiment: Compound was tested for the inhibition of murine mammary carcinoma FM3A cell proliferation; details: Mus musculus
In short: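 FM3A cells in Eagle's minimal essential medium with 10% fetal calf serum, 2 mM L-glutamine, 0.075% NaHCO3. Seeded 5 × 10⁴ cells/well (200 μL) with varying compound concentrations and incubated 48 h at 37 °C, humidified CO2 atmosphere. Cell number from Coulter counter. IC50 = concentration reducing viable cells by 50%.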

L1210 = experiment: Compound was tested for the inhibition of murine leukemia L1210 cell proliferation; details: Mus musculus
In short: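 L1210 cells maintained in Eagle's minimal essential medium with 10% fetal calf serum, 2 mM L-glutamine, 0.075% NaHCO3. Exposed to varying compound concentrations at 5 × 10⁴ cells/well (200 μL) and grown 48 h at 37 °C, humidified CO2 atmosphere. Counted with Coulter counter. IC50 = concentration reducing viable cells by 50%. Means of at least two or three independent experiments.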

MT4 = experiment: Compound was tested for the inhibition of human T-lymphoblast MT-4 cell proliferation
In short: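 MT-4 cells grown in RPMI-1640 with 10% fetal calf serum, 2 mM L-glutamine, 0.075% NaHCO3. Seeded at 6.25 × 10⁴ cells/well with varying compound concentrations and cultured 120 h at 37 °C, humidified CO2 atmosphere. Viable cells counted by trypan blue staining under microscope. IC50 = concentration reducing viable cell number by 50%. Means of at least two or three independent experiments.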

MOLT-4F = experiment: Compound was tested for the inhibition of human T-lymphoblast Molt/4F cell proliferation
In short: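 Molt/4F cells in RPMI-1640 with 10% fetal calf serum, 2 mM L-glutamine, 0.075% NaHCO3. Plated at 6.25 × 10⁴ cells/well across varying compound concentrations and grown 72 h at 37 °C, humidified CO2 atmosphere. Cells counted with Coulter counter. IC50 = concentration reducing viable cell number by 50%. Means of at least two or three independent experiments.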

C=Cc1nc2c(N)ncnc2n1[C@@H]1O[C@H](CO)[C@@H](O)[C@H]1O
IC50 (FM3A): 145 µM | IC50 (L1210): 190 µM | IC50 (MT4): 15 µM | IC50 (MOLT-4F): 6.5 µM

C#Cc1cc(=O)[nH]c(=O)n1C1O[C@H](CO)[C@@H](O)[C@H]1O (stereo partly specified)
IC50 (FM3A): > 372 µM | IC50 (L1210): > 372 µM | IC50 (MT4): 286 µM | IC50 (MOLT-4F): > 372 µM

C#Cc1nc2c(N)ncnc2n1[C@@H]1O[C@H](CO)[C@@H](O)[C@H]1O
IC50 (FM3A): 27 µM | IC50 (L1210): 54 µM | IC50 (MT4): 22 µM | IC50 (MOLT-4F): 25 µM

C=Cc1cc(=O)[nH]c(=O)n1C1O[C@H](CO)[C@@H](O)[C@H]1O (stereo partly specified)
IC50 (FM3A): 24 µM | IC50 (L1210): 21 µM | IC50 (MT4): 11 µM | IC50 (MOLT-4F): 14 µM
